# Bioassay records (PubChem BioAssay)
# Only some compounds are listed: those with a hit (about 2.9% of all), similar ones and a draw of the others.
# Dynein transport: inhibitors of GR-EGFP nuclear translocation, primary screen, dynein cargo transport inhibitor project, imaging, high-content, 3617.4 mouse cells; test concentration mostly 20 µM; stimulated with dexamethasone, 1 µM; active compounds read low; z-score, hits read low; 220,000 tested, 0.47% active;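 active = plate z-score of nuclear minus cytoplasmic receptor signal below a set negative limit, without overly bright fluorescence or cell loss, cut at about -3.5 in these data, passing the limit was not always enough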;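 also: z-score of nuclear minus cytoplasmic ring GR-EGFP intensity difference per well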
#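 medium = tetracycline-free induction medium containing charcoal-stripped FBS | also added = 1.0 µM final dexamethasone stimulus | schedule = 48 h induction, 1 h compound, 30 min dex at 37 °C | technique = fixed, Hoechst-stained cells imaged at 10x for EGFP | measure = GR-EGFP nuclear translocation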
# MEKK2 WT-MEK5: modulators of MEK5 binding to wildtype MEKK2, primary screen, biochemical, multiplex bead flow cytometry, Alexa488-MEK5 | AID 1531, 2009 | binding response (% of control), % at 10 µM | Mitogen-activated protein kinase kinase kinase 2 (Homo sapiens), Q9Y2U5 | Alexa488-MEK5 binding to MEKK2 WT; actives lie on both sides | 290,000 tested, 1.1% active; in the data active = binding response below about 67% or above about 130%
# MEKK3 PB1 HTS: modulators of MEKK3-MEK5 PB1 binding, primary screen, biochemical, wildtype MEKK3, multiplex bead flow cytometry, Alexa488-MEK5. 290,000 tested, 1.4% active. binding response (% of control), % at 10 µM. bead-based flow cytometry, Alexa488-MEK5 binding to MEKK3; actives lie on both sides; 0 = blocked by unlabeled MEK5, 100 = vehicle;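 active = binding response more than 3 SD above or below the average of its plate-row segment, actives on both sides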;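 also: Alexa488 bead fluorescence after subtracting the streptavidin-only scavenger bead signal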
# Beta2AR agonist: beta2AR agonists driving receptor internalization, primary screen, cell-based, FAP fluorogen, flow cytometry. response, % (concentration not given with the values). Beta-2 adrenergic receptor (Homo sapiens), P07550. Am2.2-beta2AR cells. 340,000 tested, 0.43% active;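 active = response above a set limit, near 3 SD of response in nonfluorescent compounds, cut at about 42% in these data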
# Target sequence (P07550 whole entry, looked up): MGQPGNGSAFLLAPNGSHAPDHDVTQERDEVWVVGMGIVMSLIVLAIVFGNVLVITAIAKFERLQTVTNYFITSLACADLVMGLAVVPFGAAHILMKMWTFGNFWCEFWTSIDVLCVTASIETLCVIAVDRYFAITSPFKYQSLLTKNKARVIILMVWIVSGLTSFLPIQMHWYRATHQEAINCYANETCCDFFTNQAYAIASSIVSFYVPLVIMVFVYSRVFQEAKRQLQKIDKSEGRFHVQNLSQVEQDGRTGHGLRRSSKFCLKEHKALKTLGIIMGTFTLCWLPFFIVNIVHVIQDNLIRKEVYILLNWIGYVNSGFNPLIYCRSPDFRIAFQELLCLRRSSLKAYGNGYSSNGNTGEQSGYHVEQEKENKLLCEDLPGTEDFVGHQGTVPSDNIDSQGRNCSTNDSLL
# ATG4B inh: ATG4B protease inhibitors, primary screen, biochemical, fluorescence, uHTS. Cysteine protease ATG4B (Homo sapiens), Q9Y4P1. inhibition, % at 8.33 µM. ATG4B cleavage of LC3-PLA2, NBD-HPC fluorescence, 1 h. 340,000 tested, 0.51% active; in the data active = inhibition above about 40%
# MEKK2 mut-MEK5: MEK5 binding signal on mutant MEKK2 PB1, primary screen, biochemical, multiplex bead flow cytometry, Alexa488-MEK5. percent response, % at 10 µM. 290,000 tested, 0.35% active. Alexa488-MEK5 binding to MEKK2 mutant. AID 1530, 2009; in the data active = percent response above about 24%, passing the limit was not always enough
# MEKK2wt confirm: modulators of MEK5 binding to wildtype MEKK2, confirmation, biochemical, single concentration, multiplex bead flow cytometry; AID 1892, 2009; shares compounds with MEKK3 PB1 HTS; Alexa488-MEK5 binding to MEKK2 WT; actives lie on both sides; 5,900 tested, 2.4% active; binding response (% of control), % at 10 µM; in the data active = binding response below about 16% or above about 210%; inactive = in between
# MEKK2mut-MEK5: mutant MEKK2 PB1-MEK5 binding signal retest – biochemical, single concentration, multiplex bead flow cytometry, confirmation; percent response, % at 10 µM; 5,900 tested, 2% active; shares compounds with MEKK3 PB1 HTS; Alexa488-MEK5 binding to MEKK2 mutant; AID 1893, 2009; in the data active = percent response mostly above about 71%, no sharp cut-off; inactive = mostly below about 38%;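 also: higher means compound restores mutant binding toward wildtype level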
# MEKK3 confirm: MEKK3 wild-type PB1 binding to MEK5, inhibitors, confirmation, biochemical, bead multiplex flow cytometry, single concentration, wildtype | binding response (% of control), % at 10 µM | AID 1894, 2009 | 5,900 tested, 1.8% active | Alexa488-MEK5 binding to MEKK3; active compounds read low | shares compounds with MEKK3 PB1 HTS;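 active = binding response below 72% of control, or above a set upper limit, though filed actives all read lower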;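 also: lower values mean stronger disruption of MEK5 binding to MEKK3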
# Numbers stand for hits; . = inactive; / = not tested or not shown; [ ] = dose if it differs, or a comment.
SMILES,Dynein transport,MEKK2 WT-MEK5,MEKK3 PB1 HTS,Beta2AR agonist,ATG4B inh,MEKK2 mut-MEK5,MEKK2wt confirm,MEKK2mut-MEK5,MEKK3 confirm
CCOC(=O)N1CCN(CC(=O)Nc2sccc2C#N)CC1,.,.,.,.,.,.,/,/,/
COC(=O)CSC1=C(C#N)C(c2ccccc2)CC(=O)N1 (stereo unspecified),.,-2.0[inhibitor],2.0[inhibitor],.,.,.,.,.,.
C=CCN1c2ccccc2[C@]23C[C@@H](C(=O)OC)N=C2NC(C(=O)OC)=C(C(=O)OC)[C@H]13,.,150.0,.,.,.,.,.,.,.
CCC1=NC(c2ccc(OC)cc2)N(O)C1(C)C (stereo unspecified),.,.,80[inhibitor],.,.,.,.,.,.
CC(C)(Cc1ccc(O)cc1)NC(=O)CC(=O)N=Nc1c(O)[nH]c2ccc(Br)cc12,.,.,21[inhibitor],.,.,.,.,.,.
COc1ccc2ccccc2c1/C=N/O,.,.,133,.,.,.,.,.,.
CCOC(=O)c1ccc2ncc(C(=O)OCC)c(NCCN3CCOCC3)c2c1,/,.,.,.,.,.,/,/,/
COc1ccccc1Nc1nc(NCCCN(C)C)nc(N)c1[N+](=O)[O-],.,145.0,.,.,.,.,.,.,.
O=C1C=C(O)c2cccc(O)c2C1=O,.,.,.,.,.,.,/,/,/
O=C(CSc1nc2ccccc2c(=O)n1-c1ccc(OC(F)F)cc1)NCc1cccs1,.,.,138,.,.,.,.,.,.
Cc1cc(C(=O)c2ccccc2)c(NC(=O)CN2CCOCC2)s1,.,.,.,.,.,.,/,/,/
C[C@H](CO)N1C[C@H](C)[C@@H](CN(C)Cc2ccncc2)Oc2c(NC(=O)C3CC3)cccc2C1=O,/,/,/,.,.,/,/,/,/
Cc1ccc(S(=O)(=O)NC(=O)N(C)C2CCCCC2)cc1,.,.,130,.,.,.,.,.,.
O=C(NCCc1nccs1)C1CCC(=O)N(Cc2cccc(C(F)(F)F)c2)C1 (stereo unspecified),/,.,.,.,.,.,/,/,/
COC(=O)C1CCC(=O)N1C(c1ccc(OC)cc1)c1cc(OC)c(OC)c(OC)c1 (stereo unspecified),/,/,/,.,.,/,/,/,/
Cc1ccc(Nc2nc(NCCCN3CCOCC3)nc(N)c2[N+](=O)[O-])cc1C,.,148.0,.,.,.,.,.,.,.
COC(=O)c1c(C)[nH]c(C(=O)OCc2csc(CC(=O)Nc3ccccc3C)n2)c1C,/,/,/,.,.,/,/,/,/
Cc1nn(CC(=O)OCC(=O)Nc2cccc(S(N)(=O)=O)c2)c(C)c1[N+](=O)[O-],/,/,/,.,.,/,/,/,/
O=S(=O)(c1ccc2c(c1)CCC2)N1CCNCC1,/,/,/,.,.,/,/,/,/
O=C(c1cc(-c2ccccc2)nc2ccccc12)N1CCCC1,/,.,.,.,.,.,/,/,/
